Screening results: PubChem, several laboratories
Rpn11 inh – Rpn11 (human) deubiquitinase inhibition; O00487; calls only at 20 µM; actives 0.59% (n = 360,000); AID 588493; human 26S proteasome, Ub4-pepOG fluorescence polarization; 20S core pre-blocked with epoxomicin;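 active means inhibition at 20 µM, scaled to each plate's controls, above about 33%, limit read from the data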
CSN deneddyl inh – CSN deneddylation inhibition; Q92905; inhibition, % at 12.5 µM; Purified CSN, SCF-Nedd8-OG deneddylation, fluorescence polarization; actives 0.38% (n = 360,000);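 active means pattern-corrected inhibition above about 35%, with an unprinted fluorescence ratio check between 0.5 and 1.5, limit read from the data, passing the limit was not always enough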;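 further: 0% = enzyme with substrate and 100% = substrate without enzyme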
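Assay system: purified human Csn5 enzyme expressed in HEK293T cells; measure: % inhibition; also added: SCFSkp2-Nedd8OG substrate at 10 nM final; technique: fluorescence polarization; times: reaction 90 min, room temperature; medium: Tris buffer pH 7.5, NaCl, DTT, Tween-20, trehalose, ovalbumin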
HNF4A DNA FP – change in binding of human HNF4 alpha to DNA. P41235. HNF4a-FITC DNA binding, fluorescence polarization, 1 h. activity change, % at 10 µM. actives 0.3% (n = 360,000); in the data active means activity change above about 30%, passing the limit was not always enough
Target sequence (P41235 whole entry, looked up): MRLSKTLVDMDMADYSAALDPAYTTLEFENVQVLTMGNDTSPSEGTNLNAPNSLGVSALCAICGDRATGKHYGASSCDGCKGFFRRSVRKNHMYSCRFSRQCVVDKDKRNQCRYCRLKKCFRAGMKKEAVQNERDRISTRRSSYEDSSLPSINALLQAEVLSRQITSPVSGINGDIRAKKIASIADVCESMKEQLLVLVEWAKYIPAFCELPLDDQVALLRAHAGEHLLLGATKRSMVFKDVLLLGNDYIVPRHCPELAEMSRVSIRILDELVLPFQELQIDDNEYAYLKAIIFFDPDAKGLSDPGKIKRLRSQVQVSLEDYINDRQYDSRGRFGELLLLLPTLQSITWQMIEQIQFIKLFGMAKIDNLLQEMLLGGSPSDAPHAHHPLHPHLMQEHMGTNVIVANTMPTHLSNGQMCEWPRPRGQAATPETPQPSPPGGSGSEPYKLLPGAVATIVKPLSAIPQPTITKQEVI
SENP1 inh – SENP1 (human) catalytic domain inhibition. inhibition, % at 10 µM. actives 0.21% (n = 360,000). recombinant SENP1 catalytic domain, CyPet-SUMO1-YPet FRET cleavage. Q9P0U3;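 active means inhibition at least 30% at 10 µM, raw YFP signal under a set limit, fluorescence ratio 0.5 to 1.5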;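 further: 0% = enzyme with DMSO and 100% = no enzyme wells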
Target sequence (Q9P0U3 419-644 limits assumed): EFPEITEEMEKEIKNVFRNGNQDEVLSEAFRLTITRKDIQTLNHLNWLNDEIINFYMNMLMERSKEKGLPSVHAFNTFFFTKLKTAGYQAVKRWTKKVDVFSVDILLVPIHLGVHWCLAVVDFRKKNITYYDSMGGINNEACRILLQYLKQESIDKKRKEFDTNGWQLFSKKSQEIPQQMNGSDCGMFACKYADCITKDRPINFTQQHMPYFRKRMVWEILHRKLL
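Assay system – human recombinant His6-tagged SENP1 catalytic domain enzyme · Input – SENP1 enzyme, 20 pM final · Buffer or medium – Tris pH 8 buffer plus EDTA, NaCl, BME, BSA, NP40, catalase · Schedule – 50 min reaction at room temperature · Technique – FRET read of cyan and yellow fluorescence · Control set – no-enzyme wells low, DMSO-plus-enzyme wells high control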
TPT1 inh – blocks Candida albicans tRNA 2'-phosphotransferase. actives 0.81% (n = 300,000). recombinant caTPT1, FP RNA substrate dephosphorylation. inhibition, % at 5 µM;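 active means inhibition above the mean of all tested compounds plus 3 SD, set per screening campaign, cut at about 24% in these data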;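 further: plate controls were DMSO alone for no effect and ferristatin control at 100 nM for full effect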
SUMO HTRF inh – blocks human SUMOylation mediated by UBC9; P63279; HTRF SUMOylation assay, SAE1/SAE2 + UBC9, in vitro; inhibition, % at 35 µM; actives 0.36% (n = 290,000); AID 2006; in the data active means inhibition above about 50%, passing the limit was not always enough
caTPT1 confirm – confirmation of Candida albicans TPT1 inhibitors; recombinant caTPT1, fluorescence polarization, RNase T1 coupled; AID 2149; inhibition, % at 5 µM; actives 74% (n = 2,400); shares compounds with TPT1 inh;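 active means inhibition above the primary screen limit, the mean inhibition of all tested compounds plus 3 SD, cut at about 25% in these data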
RNase T1 inh – RNase T1 inhibition in TPT1 counter-screen | actives 83% (n = 2,400) | RNase T1 cleavage, fluorescence polarization, 1536-well | shares compounds with TPT1 inh | inhibition, % at 5 µM;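 active means inhibition above the solvent-only control well mean plus 3 SD, limit set per screening run, cut at about 23% in these data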;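 further: plate controls were DMSO wells with enzyme for no effect and wells without RNase T1 for full effect; inhibitors block cleavage so intact labeled substrate keeps polarization high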
Rpn11 inh conf – Rpn11 inhibition confirmation, single concentration; AID 602318; purified human 26S proteasome, Ub4-pepOG fluorescence polarization; proteasome pretreated with epoxomicin; actives 29% (n = 1,900); inhibition, % at 20 µM; shares compounds with Rpn11 inh
MMP-2 counter-1 – counter-screen for RPN11 inhibitors: inhibition of human MMP-2; recombinant MMP-2, FRET peptide cleavage fluorescence; shares compounds with Rpn11 inh; inhibition, % at 20 µM; actives 4% (n = 1,900);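 further: human MMP-2 activated beforehand with APMA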
Thrombin inh – blocks bovine thrombin, flagging nonselective RPN11 hits; shares compounds with Rpn11 inh; bovine thrombin cleavage of Ub4-pepOG, fluorescence polarization; inhibition, % at 20 µM; actives 13% (n = 1,900);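 active means mean inhibition at least 40% at 20 µM, or signal 3 deviations below plate average, so some actives read negative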;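 further: plate controls were thrombin with DMSO for no effect and buffer wells lacking thrombin for full effect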
CSN5 deneddyl – validation of inhibitors of human CSN-mediated cullin deneddylation. shares compounds with CSN deneddyl inh. Csn5 deneddylation of SCF-Nedd8OG, fluorescence polarization, 90 min. inhibition, % at 16.6 µM. actives 62% (n = 540); in the data active means inhibition above about 50%;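 further: 0% = DMSO with enzyme and 100% = no enzyme wells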
MMP-2 counter-2 – counter-screen for CSN deneddylation inhibitors: human MMP-2 inhibition | shares compounds with CSN deneddyl inh | recombinant MMP-2, FRET substrate fluorescence, 60 min | inhibition, % at 16.6 µM | actives 33% (n = 540);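 active means corrected plate-normalized z-score of 5 or more, or -5 or less, or inhibition of 15% or more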;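 further: plate controls were DMSO wells with enzyme for no effect and buffer wells lacking MMP-2 for full effect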
Thrombin cntr – thrombin (bovine) inhibition, counter-screen for CSN hits. inhibition, % at 16.6 µM. shares compounds with CSN deneddyl inh. actives 49% (n = 540). bovine thrombin cleavage of Ub4-pepOG, fluorescence polarization;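 active means inhibition at or above a set limit, with a fluorescence interference ratio between 0.5 and a set maximum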
Starred values were filed as active, the others as inactive; i = inactive; . = not tested or not shown; + = active, no number. This is a sample that favours compounds with a hit; in the whole collection about 1.8% have one here. Unless noted, no stated cut-off is given here; in the data, active means inhibition above about 40%; inactive means the rest.

SMILES | Rpn11 inh | CSN deneddyl inh | HNF4A DNA FP | SENP1 inh | TPT1 inh | SUMO HTRF inh | caTPT1 confirm | RNase T1 inh | CSN5 deneddyl | MMP-2 counter-2 | Thrombin cntr | others
COc1cc(/C=C(\C#N)c2nc3ccccc3s2)cc([N+](=O)[O-])c1O | i | 15 | 20 | 17 | . | 36 | . | . | . | . | .
CCSc1ccc([C@@H]2[C@@H]3C(=O)N(CC)C(=O)[C@@H]3[C@]3(C(=O)OC)CCCCN23)cc1 | i | -2 | -1 | 1 | 0 | . | . | . | . | . | .
COc1cc(/C=C2/C(=O)NN(c3ccc(Cl)cc3)C2=O)cc(Br)c1O | + | 45* | -10 | 8 | 67* | -9 | 112* | 123* | -16 | 7 | 23* | Rpn11 inh conf=193*;MMP-2 counter-1=36;Thrombin inh=79*
c1ccc(COc2ccc(-c3csnn3)cc2)cc1 | i | 3 | 0 | 4 | 3 | 14 | . | . | . | . | .
Cc1nc2ccccc2c(=O)n1/N=C/c1cc(Br)ccc1O | i | 3 | 3 | -23 | 3 | -2 | . | . | . | . | .
COc1cc(/C=C2\SC(=S)N(Nc3ncc(C(F)(F)F)cc3Cl)C2=O)ccc1O | + | 67* | 82* | -16 | 27* | 11 | 32* | 43* | 78* | -14 | 61* | Rpn11 inh conf=75*;MMP-2 counter-1=-20;Thrombin inh=75*
Oc1ccccc1C1CCCCC1c1ccccc1 (stereo not given) | i | -2 | 1 | 1 | -2 | -7 | . | . | . | . | .
C#CCN1C(=O)S/C(=C/C=C/c2ccc(N(C)C)cc2)C1=O | . | 59* | 78* | -25 | 87* | 17 | 77* | 81* | 54* | -69* | 71*
NC(=S)N/N=C/c1cc([N+](=O)[O-])ccc1OCCOc1ccccc1 | i | -6 | 1 | 0 | -4 | 15 | . | . | . | . | .
CCOC(=O)c1c(NC(=O)COC(=O)CCOc2ccc(C)cc2)sc(C(=O)N(C)C)c1C | i | 3 | 5 | -2 | 6 | . | . | . | . | . | .
Clc1ccc(-c2noc(CSc3nnc(-c4ccncc4)n3-c3ccccc3)n2)cc1 | i | -1 | 3 | -3 | 2 | -4 | . | . | . | . | .
CCOc1cc(/C=C2\SC(=S)N(Nc3ccccc3)C2=O)ccc1O | + | 37* | 32 | 24 | 34* | -31 | 37* | 50* | 75* | 9 | 61* | Rpn11 inh conf=72*;MMP-2 counter-1=24;Thrombin inh=79*
O=[N+]([O-])c1ccc(N/N=C/C=C/c2ccco2)cc1 | . | 56* | 89* | -40 | 119* | . | 123* | 122* | 52* | -3 | 44*
O=C(CCc1nc2ccccc2c(=O)[nH]1)OCc1ccc(-c2ccccc2)cc1 | i | -4 | 0 | -3 | 7 | 4 | . | . | . | . | .
COc1ccc(CCN(C)C(=O)c2ccc(S(=O)(=O)NCc3ccco3)cc2)cc1OC | i | -19 | 3 | 1 | 1 | -9 | . | . | . | . | .
Cc1nnsc1C(=O)N/N=C/c1ccccc1 | i | -4 | -5 | 2 | 5 | 24 | . | . | . | . | .
CCN1C(=O)/C(=C\C=C2/C=CC=CN2CC)SC1=S | . | 53* | 136* | 8 | 27* | 17 | 36* | 55* | 61* | 23* | 63*
O=C(O)c1cccc2c1-c1ccc(Cl)cc1C2=O | i | -1 | 0 | 1 | . | . | . | . | . | . | .
O=C(COc1ccc(Cl)cc1)N(Cc1ccccc1)c1ccccn1 | i | -4 | -2 | 0 | 4 | -14 | . | . | . | . | .
COc1cc(C2C(C#N)=C(N)Oc3cc(N(C)C)ccc32)cc2c1OCO2 (stereo not given) | . | 36* | 56 | -30 | 100* | -16 | 98* | 99* | 86* | 3 | 20*
Cc1cc2nc3s/c(=C/c4ccc(-c5ccccc5C(=O)O)o4)c(=O)n3c2cc1C | . | 99* | 78 | -24 | 112* | 15 | 125* | 123* | -19 | -2 | 64*
O=C1N/C(=N/O)S/C1=C/c1cccc([N+](=O)[O-])c1 | i | -6 | 2 | 1 | 2 | 17 | . | . | . | . | .
O=[N+]([O-])c1ccc(N/N=C/c2c[nH]c3ccccc23)cc1 | + | 57* | 78* | -23 | 125* | -6 | 106* | 109* | 56* | -3 | 57* | Rpn11 inh conf=84*;MMP-2 counter-1=-16;Thrombin inh=59*
CN1CCc2c(sc3c2C(=O)NC(c2ccccn2)N3)C1 (stereo not given) | i | -12 | -17 | -24 | -10 | 2 | . | . | . | . | .
CC1=C/C(=C(\c2ccc(O)c(C)c2)c2ccccc2S(=O)(=O)O)C=CC1=O | i | 1 | -3 | 8 | -4 | 6 | . | . | . | . | .
N#C/C(=C\c1ccc(N2CCOCC2)o1)C(=O)NC1CCCCC1 | . | 77* | 166 | -36 | 163* | 10 | 177* | 169* | 141* | -10 | 65*
CC(=O)c1ccc(N2Cc3ccccc3C3(CCOCC3)C2=N)cc1 | i | -5 | -1 | 0 | 2 | 7 | . | . | . | . | .
COc1ccc(N=Cc2c(O)c3ccccc3n2C(C)=O)cc1 | . | 61* | 97* | -35 | 122* | 8 | 131* | 128* | 50* | -26 | 56*
